# Laboratory results published in publication PMC10099996 (Chembiochem, 2022).
# What was measured:
# [1] = degradation product of bacitracin A; cited from earlier work
# [2] = formation in vivo limits systemic applications; cited from earlier work
# E. faecium E980 = assay: MIC determination; type: cell-based; settings: Table 1; lysogeny broth (LB) supplemented with 0.3 mM ZnSO4; 37 °C, 18 h; visual inspection; median of a minimum of triplicates
# How it was run: (§1)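 Strains from glycerol stocks are grown overnight on blood agar at 37 °C. A single colony goes into TSB and grows at 37 °C to OD600 0.5, then is diluted 100-fold in ZnSO₄-supplemented LB to 10⁶ CFU mL⁻¹. Test compounds are 2-fold serially diluted in the same medium, in triplicate, and mixed with an equal volume of inoculum. Plates are sealed under breathable membranes and incubated 18 h at 37 °C, shaking at 600 rpm. MIC is read visually.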
# [3] = tested on: S. aureus ATCC 29213 (MSSA); assay: MIC determination; type: cell-based; settings: Table 1; lysogeny broth (LB) supplemented with 0.3 mM ZnSO4; 37 °C, 18 h; visual inspection; median of a minimum of triplicates
# How it was run: as §1
# S. simulans 22 = assay: MIC determination; type: cell-based; settings: Table 1; lysogeny broth (LB) supplemented with 0.3 mM ZnSO4; 37 °C, 18 h; visual inspection; median of a minimum of triplicates
# How it was run: as §1
# S. aureus USA300 (MRSA) = assay: MIC determination; type: cell-based; settings: Table 1; lysogeny broth (LB) supplemented with 0.3 mM ZnSO4; 37 °C, 18 h; visual inspection; median of a minimum of triplicates
# How it was run: as §1
MIC E. faecium E980 (E. faecium E980) [µg/mL],MIC S. aureus ATCC 29213 (MSSA) [3] [µg/mL],MIC S. simulans 22 (S. simulans 22) [µg/mL],MIC S. aureus USA300 (MRSA) (S. aureus USA300 (MRSA)) [µg/mL],Molecule,antibiotic activity [1],nephrotoxicity [2]
,,,,bacitracin F,inactive,nephrotoxic
0.5,1,0.5,2,CN[C@H](CC(C)C)C(=O)N[C@H]1C(=O)N[C@@H](CC(N)=O)C(=O)N[C@H]2C(=O)N[C@H]3C(=O)N[C@H](C(=O)N[C@H](C(=O)O)c4cc(O)cc(O)c4-c4cc3ccc4O)[C@H](O)c3ccc(c(Cl)c3)Oc3cc2cc(c3O[C@@H]2O[C@H](CO)[C@@H](O)[C@H](O)[C@H]2O[C@H]2C[C@](C)(N)[C@H](O)[C@H](C)O2)Oc2ccc(cc2Cl)[C@H]1O [Vancomycin],,
